From ChEMBL document CHEMBL1240369, “Antiviral efficacy of the novel compound BIT225 against HIV-1 release from human macrophages” (Antimicrob Agents Chemother, 2010)
Active and inactive are the calls of the source. The calls are words filed in the database; no cut-off is given here.

Tests used:
[1] = Inhibition of Vpu ion channel in HIV1 G-92NG003-G3 in human MDM assessed as inhibition of vrius release; parameters: species or system Human immunodeficiency virus 1
[2] = Inhibition of Vpu ion channel in HIV1 93BR029 in human MDM assessed as inhibition of vrius release; parameters: species or system Human immunodeficiency virus 1
[3] = Inhibition of Vpu ion channel in HIV1 92UG029 in human MDM assessed as inhibition of vrius release; parameters: species or system Human immunodeficiency virus 1
[4] = Inhibition of Vpu ion channel in HIV1 98IN017 in human MDM assessed as inhibition of vrius release; parameters: species or system Human immunodeficiency virus 1
[5] = Inhibition of Vpu ion channel in HIV1 1064.52 in human MDM assessed as inhibition of vrius release; parameters: species or system Human immunodeficiency virus 1
[6] = Selectivity index, ratio of TC50 for human MDM cells to EC50 for HIV1 Ba-L infected in human MDM cells; assay type: toxicity, cell-based; conditions: read-out: Selectivity Index
Summary of the method: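 Day-14 adherence-derived MDM from seronegative donors were infected with HIV-1Ba-L for 3 h, PBS-washed thrice, and cultured in DMEM10+ with compound (10 to 0 μM; DMSO vehicle). EC50 came from nonlinear regression of day-7 supernatant RT activity as % virus control (n = 6, triplicates). TC50 came from day-7 MTT (A560, % DMSO control), range extended to 1,000 μM (n = 3). SI = TC50/EC50.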

[7] = Selectivity index, ratio of TC50 for human MDM cells to EC50 for HIV1 G-92NG003-G3 infected in human MDM cells; assay type: toxicity, cell-based; conditions: read-out: Selectivity Index
[8] = Selectivity index, ratio of TC50 for human MDM cells to EC50 for HIV1 93BR029 infected in human MDM cells; assay type: toxicity, cell-based; conditions: read-out: Selectivity Index
Summary of the method: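 Monocytes were adherence-isolated from seronegative PBMC and differentiated in DMEM with 10% human AB serum. Cells were infected with the R5 subtype F primary isolate (PBMC-grown). Antiviral effect was taken versus DMSO-treated controls. Toxicity was measured in parallel by MTT. The index is mean TC50 divided by mean EC50, from in-house experiments, n = 3.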

[9] = Selectivity index, ratio of TC50 for human MDM cells to EC50 for HIV1 98IN017 infected in human MDM cells; assay type: toxicity, cell-based; conditions: read-out: Selectivity Index
[10] = Selectivity index, ratio of TC50 for human MDM cells to EC50 for HIV1 5705.72 infected in human MDM cells; assay type: toxicity, cell-based; conditions: read-out: Selectivity Index
[11] = Selectivity index, ratio of TC50 for human MDM cells to EC50 for HIV1 MDR3761 infected in human MDM cells; assay type: toxicity, cell-based; conditions: read-out: Selectivity Index
MDM [12] = experiment: Inhibition of Vpu ion channel in 0.01 MOI HIV1 Ba-L infected in 7 days differentiated human MDM cells assessed as number of gag copy; assay type: cell-based; conditions: Human immunodeficiency virus 1
Summary of the method: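 MDM differentiated for 7, 10 or 14 days were infected with HIV-1 Ba-L across a range of MOIs, washed three times with PBS and cultured 7 days with 10 μM compound or equal-volume DMSO. On day 7 postinfection, supernatant RT activity was measured (and infectivity on TZM-bl cells). Cell lysates went to real-time PCR for LTR-gag DNA, normalised to albumin copies.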

MDM [13] = experiment: Inhibition of Vpu ion channel in 0.05 MOI HIV1 Ba-L chronically infected in 7 days differentiated human MDM cells assessed as reverse transcriptase activity after 21 days; assay type: cell-based; conditions: Human immunodeficiency virus 1
Summary of the method: (§1)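 Chronic infection model: MDM were incubated with HIV-1 Ba-L for 3 h and left 7 days unwashed, then washed three times and given a single 10 μM dose (DMSO control). Supernatants were sampled routinely for RT activity. In the washout arm, compound was removed and cells kept drug-free for an additional 20 days.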

MDM [14] = experiment: Inhibition of Vpu ion channel in 0.05 MOI HIV1 Ba-L chronically infected in 10-14 days differentiated human MDM cells assessed as viral inhibition after 1 day relative to control; assay type: cell-based; conditions: Human immunodeficiency virus 1; summary of the method: as §1
MDM [15] = experiment: Inhibition of Vpu ion channel in 0.05 MOI HIV1 Ba-L chronically infected in 10-14 days differentiated human MDM cells assessed as viral inhibition after 5 days post treatment relative to control; assay type: cell-based; conditions: Human immunodeficiency virus 1; summary of the method: as §1
MDM [16] = experiment: Inhibition of Vpu ion channel in 0.05 MOI HIV1 Ba-L chronically infected in 7-14 days differentiated human MDM cells assessed as viral inhibition at 10 uM after 7 days post treatment; assay type: cell-based; conditions: Human immunodeficiency virus 1; summary of the method: as §1
MDM [17] = experiment: Inhibition of Vpu ion channel in 0.05 MOI HIV1 Ba-L chronically infected in 7-14 days differentiated human MDM cells assessed as viral inhibition at 10 uM after 7 days post treatment measured after 20 days drug washout period; assay type: cell-based; conditions: Human immunodeficiency virus 1; summary of the method: as §1
[18] = test system: Human immunodeficiency virus 1; experiment: Antiviral activity against HIV1 Ba-L in human MDM assessed as inhibition integration of virus to host cell genome at 0.3125 to 10 uM; assay type: functional, organism-based
[19] = test system: Human immunodeficiency virus 1; experiment: Antiviral activity against HIV1 Ba-L […] assessed as inhibition integration of virus to host cell genome at 10 uM; assay type: functional; parameters: scale not given: the % may be the effect or the level left
Summary of the method: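 Run in TZM-bl indicator cells (HIV-1 integration activates luciferase), not MDM, infected with HIV-1Ba-L in the presence of BIT225 across 0.3125 to 10 μM. Lysates were given luciferin and light was read on an illuminometer. Percent inhibition of integration was taken relative to DMSO-treated control. Data are from three separate experiments.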

[20] = test system: Human immunodeficiency virus 1; experiment: Antiviral activity against HIV1 Ba-L in human MDM assessed as inhibition integration of virus to host cell genome at 10 nM by RT assay; assay type: functional; conditions: Human immunodeficiency virus 1, Ba-L
[21] = target: Protease (Human immunodeficiency virus 1) (UniProt Q9YQ12); experiment: Inhibition of HIV1 protease assessed as substrate cleavage at 100 uM by cell free assay
Protease (Human immunodeficiency virus 1), sequence (Q9YQ12 as listed by the source): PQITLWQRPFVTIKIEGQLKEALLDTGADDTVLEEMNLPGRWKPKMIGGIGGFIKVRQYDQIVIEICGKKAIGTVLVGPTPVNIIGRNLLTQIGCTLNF
Summary of the method: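 Cell-free fluorometric protease assay: compound (1–100 μM) was premixed with 2 μM quenched HIV-1 protease substrate 1. Background fluorescence (ex 340/em 490 nm) was read every 5 s for 5 min. HIV-1 protease was then added at 1.5% and cleavage followed for a further 5 min. LPV and EFV served as controls.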

[22] = test system: Human immunodeficiency virus 1; experiment: Antiviral activity against HIV1 Ba-L in 14 days differentiated human MDM assessed as decrease in intracellular viral protein at 10 uM after 7 days by Western blot analysis; assay type: functional, organism-based
Summary of the method: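 Day 14 MDM were chronically infected with HIV-1 Ba-L, then given 10 μM compound or DMSO and harvested on day 28. Lysates with equal total protein (checked by β-actin) were run on a 10% polyacrylamide gel and blotted to nitrocellulose. Blots were probed with HIV-1-seropositive human serum, then HRP anti-human IgG.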

PM1 [23] = experiment: Inhibition of Vpu ion channel in 0.05 MOI HIV1 NL4-3 infected in PM1 cells assessed as viral inhibition measured after 7 days by […]; conditions: Human immunodeficiency virus 1
PM1 [24] = experiment: Inhibition of Vpu ion channel in 0.05 MOI HIV1 NL4-3 infected in PM1 cells assessed as viral inhibition measured at 10 uM after 7 days by […]; conditions: Human immunodeficiency virus 1
PBMC = experiment: Inhibition of Vpu ion channel in 0.05 MOI HIV1 NL4-3 infected in human PBMC cells assessed as viral inhibition measured at 10 uM after 7 days by […]; conditions: Human immunodeficiency virus 1

Cn1cc(-c2cccc3cc(C(=O)NC(=N)N)ccc23)cn1
EC50 [1]: 1600 nM
EC50 [2]: 1900 nM
EC50 [3]: 14400 nM
EC50 [4]: 42200 nM
EC50 [5]: 2700 nM
selectivity ratio [6]: 126
selectivity ratio [7]: 131
selectivity ratio [8]: 111
selectivity ratio [9]: 4.8
selectivity ratio [10]: 39.3
selectivity ratio [11]: 39.3
Activity (MDM [12]): 1160
Activity (MDM [13]): < 2 U/ml
inhibition (MDM [14]): 60.7%
inhibition (MDM [15]): 91.5%
Activity (MDM [16]): Active
Activity (MDM [17]): inactive
Activity [18]: inactive
Activity [19]: 6%
inhibition at 0.01 µM [20]: 99%
Activity [21]: inactive
Activity [22]: inactive
inhibition (PM1 [23]): 93.1%
inhibition (PM1 [24]): 21%
inhibition (PBMC): 56.8%
